The source of these data is ChEMBL document CHEMBL3112522, “Bicyclic brominated furanones: a new class of quorum sensing modulators that inhibit bacterial biofilm formation” (Bioorg Med Chem, 2014).

Calls of active or inactive are those of the source. The calls are words filed in the database; no cut-off is given here.

In data set [1] the test system is Escherichia coli. The data set can be described thus: Antibacterial activity against Escherichia coli RP437 expressing red fluorescence protein assessed as inhibition of biofilm formation measured as reduction in biomass at 200 uM after 24 hrs by confocal laser scanning microscopic analysis. The class given is functional, organism-based. The procedure, abridged: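 E. coli RP437 (pRSH103, red fluorescent; grown in LB with 10 µg/mL tetracycline) formed biofilms on 316 stainless-steel coupons with 200 µM compound or 0.4% DMSO control, static, 37 °C, 24 h. Coupons rinsed three times in 0.9% NaCl, then imaged by CLSM. COMSTAT gave biomass, mean thickness and surface area from z-stacks at four locations, normalized to the BF-free control. Four replicates.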

Data set [2] relates to Pseudomonas aeruginosa. The data set can be described thus: Antibacterial activity against Pseudomonas aeruginosa PAO1 assessed as inhibition of biofilm formation incubated for 24 hrs followed by compound-washout measured after 30 mins by crystal-violet staining-based colorimetric assay. The class given is functional, organism-based. The method in brief:
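P. aeruginosa subcultured at OD600 0.1 in LB with compound (DMSO stock) in 96-well polystyrene plates, stationary, 37 °C, 24 h. Wells washed and dried 30 min, stained with 0.1% crystal violet for 30 min, washed, dye solubilized in 95% EtOH, A540 read. Values are (sample − medium)/(DMSO control − medium) × 100. Four replicates.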

Data set [3] deals with Pseudomonas aeruginosa. Kind of data set: Inhibition of quorum sensing system in Pseudomonas aeruginosa PAO-JP2 assessed as reduction of elastase B production at 300 uM after 24 hrs by congo-red staining-based assay relative to control. The procedure, abridged: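 PAO-JP2 grown in PTSB at 37 °C, subcultured at OD600 0.05 with 5 µM 3-oxo-C12-HSL and 10 µM C4-HSL ± compound, shaken at 250 rpm for 24 h. Filtered supernatant (100 µL) incubated with Elastin-Congo red (4.5 mg in 900 µL Tris-HCl pH 7.2, 1 mM CaCl2) for 24 h at 37 °C, stopped with EDTA. A490 read minus bacteria-free blank, normalized to control. Four replicates.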

Data set [4] has as its system Pseudomonas aeruginosa. Kind of data set: Antibacterial activity against Pseudomonas aeruginosa PAO1 expressing green fluorescence protein assessed as inhibition of biofilm formation at 400 uM after 24 hrs by confocal laser scanning microscopic analysis. The class given is functional, organism-based. The method in brief:
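PA01-GFP (pSMC2; grown in LB with 300 µg/mL carbenicillin) formed biofilms on stainless-steel coupons with 400 µM compound, static, 37 °C, 24 h. Coupons rinsed three times in 0.9% saline, then imaged by CLSM.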

Data set [5] concerns the target T1, Transcriptional activator protein LasR (Pseudomonas aeruginosa (strain ATCC 15692 / PAO1 / 1C / PRS 101 / LMG12228)) (UniProt P25084).
T1 sequence (whole entry): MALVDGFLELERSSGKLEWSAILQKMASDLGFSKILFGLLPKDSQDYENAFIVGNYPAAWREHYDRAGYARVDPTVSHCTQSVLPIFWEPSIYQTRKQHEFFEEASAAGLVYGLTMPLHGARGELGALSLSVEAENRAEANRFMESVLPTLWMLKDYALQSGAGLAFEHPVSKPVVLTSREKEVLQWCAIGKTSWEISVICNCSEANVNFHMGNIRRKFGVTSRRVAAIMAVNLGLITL
The data set can be described thus: Antagonist activity at LasR in Pseudomonas aeruginosa PAO-JP2 expressing LasI assessed as inhibition of GFP production at 50 to 300 uM after 24 hrs by fluorescence assay in presence of 3-oxo-C12-HSL. The procedure, abridged:
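PAO-JP2 (plasI-LVAgfp) grown in M9 with 300 µg/mL carbenicillin to OD600 0.1, given 1 µM 3-oxo-C12-HSL ± compound at varied concentrations, incubated 24 h at 37 °C with shaking at 250 rpm. GFP read at ex 500/em 540 nm, M9 background subtracted, divided by OD600 and normalized to the BF-free control. Four replicates.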

Data set [6] concerns SK-N-SH. The data set can be described thus: Cytotoxicity against human SK-N-SH cells assessed as cell survival at 100 uM incubated for 1 hr followed by compound washout measured up to 48 hrs by CCK-8 assay. The data set is classed as cell-based. The method in brief: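 SK-N-SH cells seeded at 5×10^4 cells/mL (100 µL) in EMEM with 10% FBS and allowed to adhere 24 h. Exposed 1 h to 100 µM compound or DMSO control, washed twice, then allowed to recover 0, 24 or 48 h. Live cells measured by CCK-8 at A450. Survival = (sample − medium)/(control − medium) × 100.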
(In general: Tetrazolium dyes change colour on reduction, which living cells bring about.)

Data set [7] in a line: Cytotoxicity against human SK-N-SH cells assessed as cell survival at 400 uM incubated for 1 hr followed by compound washout measured immediately by CCK-8 assay relative to control. The class given is cell-based. Particulars: read-out: Survival. The method in brief:
(§1)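 SK-N-SH cells were grown in EMEM with 10% FBS, penicillin/streptomycin and 2.0 mM L-glutamine at 37 °C, 5% CO2. Wells were seeded at 5×10^4 cells/mL and left 24 h to adhere. Cells were exposed for 1 h in fresh medium, with DMSO-matched controls, then washed twice. After 0, 24 or 48 h recovery, CCK-8 A450 was read. Survival = (sample−medium)/(control−medium)×100.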

Data set [8] has as its system Escherichia coli. Kind of data set: Toxicity in Escherichia coli RP437 assessed as planktonic growth inhibition at 200 uM after 24 hrs. The class given is organism-based. Particulars: in vivo. The method in brief: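 E. coli RP437 in LB at 37 °C, started at OD600 0.05 in 96-well plates with 200 µM compound (DMSO stock), shaken at 250 rpm. OD600 read at 0, 2, 4, 6, 8, 10, 12 and 24 h, normalized to the BF-free control. Six replicates.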

The nature of data set [9]: Cytotoxicity against human SK-N-SH cells assessed as cell survival at 400 uM incubated for 1 hr followed by compound washout measured after 48 hrs by CCK-8 assay relative to control. As to conditions: read-out: Survival. The data set is classed as cell-based. The method in brief:
as §1

Data set [10] has as its system Pseudomonas aeruginosa. Kind of data set: Toxicity in Pseudomonas aeruginosa PAO1 assessed as planktonic growth inhibition at 400 uM after 24 hrs. The data set is classed as organism-based. As to conditions: in vivo.
The test system of data set [11] is Pseudomonas aeruginosa. The data set can be described thus: Antibacterial activity against Pseudomonas aeruginosa PAO1 expressing green fluorescence protein assessed as inhibition of biofilm formation measured as reduction in biomass at 400 uM after 24 hrs by confocal laser scanning microscopic analysis relative to control. The data set is classed as functional. Particulars: PAO1, 24 h.

`O=C1C=C2CCCC(Br)=C2O1`: the inhibition entry in data set [1], in [4] and in data set [5] was “Active” throughout. In [2], the concentration for half-maximal inhibition (IC50) (as a rule, the concentration that inhibits the measured activity by half) is 146 µM. For the same compound, the inhibition (as a rule, the relative decrease from the control value, in per cent) in data set [3] was determined as 80%. The Activity entry in [6], in data set [8] and in data set [10] was “Non-toxic” in each case. Also, the figures for the viability at 1 h, 400 µM in data set [7] and in data set [9] were 76% and 50%, respectively. Moreover, the inhibition at 400 µM in data set [11] stood at 71%.
`O=C1C=C2CCC(Br)=C2O1`: the inhibition result in data set [1], in [4] and in data set [5] was “Active” throughout. Also, the IC50 in data set [2] was greater than 400 µM. In data set [3], the inhibition was found to be 80%. Moreover, the Activity entry in [6], in [8] and in [10] was “Non-toxic” each time. For the same compound, the viability at 1 h, 400 µM in data set [7] is 76%; in data set [9], 6%. Also, the inhibition at 400 µM in data set [11] was found to be 53%.
As to `O=C1C=C2CCCCC(Br)=C2O1`, the inhibition entry in data set [1], in data set [4] and in data set [5] was “Active” in each case. Besides, in data set [2], the IC50 turned out to be 140 µM. Moreover, the inhibition in data set [3] worked out at 80%. The Activity entry in data set [6], in [8] and in [10] was “Non-toxic” each time. The viability at 1 h, 400 µM in data set [7] worked out at 44%; in [9], 13%. Further, in data set [11], the inhibition at 400 µM is 50%.
